Drawing on PubChem BioAssay AID588833 (Broad Institute, 2011), this text covers AC50 for three compounds.

Scavenger receptor class B member 1 (Mus musculus), sequence (Q61009 whole entry, looked up): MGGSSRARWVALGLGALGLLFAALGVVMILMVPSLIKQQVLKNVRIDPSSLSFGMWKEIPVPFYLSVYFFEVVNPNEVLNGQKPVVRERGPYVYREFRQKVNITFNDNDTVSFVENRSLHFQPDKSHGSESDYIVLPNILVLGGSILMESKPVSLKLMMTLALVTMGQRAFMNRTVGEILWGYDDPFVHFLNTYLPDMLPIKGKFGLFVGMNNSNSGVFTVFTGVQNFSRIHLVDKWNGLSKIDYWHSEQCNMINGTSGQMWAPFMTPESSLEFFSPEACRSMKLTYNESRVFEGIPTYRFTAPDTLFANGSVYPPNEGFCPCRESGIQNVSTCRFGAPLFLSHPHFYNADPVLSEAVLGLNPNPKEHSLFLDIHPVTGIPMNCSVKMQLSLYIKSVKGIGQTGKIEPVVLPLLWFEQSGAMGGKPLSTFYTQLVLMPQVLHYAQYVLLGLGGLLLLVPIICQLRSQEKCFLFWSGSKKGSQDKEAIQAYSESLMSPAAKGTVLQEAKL

The target in this assay is Scavenger receptor class B member 1 (Mus musculus) (UniProt Q61009). Briefly: inhibitors of SR-BI-mediated DiI-HDL uptake, dose response, ldlA[mSR-BI] CHO cells, fluorescence, dry powder, set 7 (AID 588833). Particulars: 3 h. The essentials:
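Compound: pin-transferred compounds; material: ldlA[mSR-BI] CHO cells; benchmarks: positive control of BLT-1 at 1 µM; timing: cells plated overnight, then 3 h DiI-HDL uptake at 37 °C; technique: bottom-read fluorescence after PBS washes, excitation 550 nm, emission 595 nm; probe or stimulus: DiI-labeled HDL at 10 µg/mL; buffer or medium: F12, fatty acid-free BSA, HEPES buffer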
One may read the AC50 as the concentration giving half of the maximal activity seen. Regarding `CCCCCCC1CCC/C1=N\NC(N)=S` (stereo not drawn), the concentration at half-maximal activity (AC50) is 0.536 nM.

On to `C[C@H](C(=O)NC1CCCC1)N(C(=O)Cn1nnc(-c2ccc3c(c2)OCO3)n1)C1CCCCC1`, for which the AC50 is 15.4 nM.

Consider `COCC(=O)N1CCc2cc(-c3csc(NC(=O)c4cc(OC)cc(OC)c4)n3)ccc21`, for which the AC50 was 6.18 nM.
